pIC50: −log10 of the molar value. Values after ≈ are worked out from the molar mass of the structure shown.
Tests used:
[1] = tested on: HCT-116; assay: Antiproliferative activity against human HCT116 cells after 48 hrs by MTT assay; type: functional, cell-based; settings: HCT-116, 48 h
Method in brief: (§1)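 Cells were seeded at 5×10^5 cells/mL overnight and exposed to graded compound concentrations for 48 h. MTT (5 mg/mL stock) was added for 4 h at 37 °C, and formazan was dissolved in DMSO. Absorbance was read at 570 nm. IC₅₀ was fitted from the curves; values are mean ± SD, n = 3.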

[2] = tested on: PANC-1; assay: Antiproliferative activity against human PANC1 cells after 48 hrs by MTT assay; type: functional, cell-based; settings: PANC-1, 48 h; method in brief: as §1
[3] = tested on: BXPC-3; assay: Antiproliferative activity against human BxPC3 cells after 48 hrs by MTT assay; type: functional, cell-based; settings: BXPC-3, 48 h; method in brief: as §1
[4] = tested on: A549; assay: Antiproliferative activity against human A549 cells after 48 hrs by MTT assay; type: functional, cell-based; settings: A549, 48 h; method in brief: as §1
[5] = Effective permeability of the compound at pH 7.4 by PAMPA; type: ADME; settings: read-out: Peff
Method in brief: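 Effective permeability was measured by double-sink PAMPA on a pION PAMPA Explorer.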

[6] = tested on: MCF7; assay: Antiproliferative activity against human MCF7 cells after 48 hrs by MTT assay; type: functional, cell-based; settings: MCF7, 48 h; method in brief: as §1
[7] = Intrinsic aqueous solubility of the compound; type: physicochemical; settings: read-out: Intrinsic_solubility
Method in brief: (§2)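 Intrinsic aqueous solubility and log D at pH 7.4 were measured on a pION Gemini Profiler.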

[8] = Distribution co-efficient, log D of the compound at pH 7.4; type: physicochemical; settings: buffer; method in brief: as §2
[9] = tested on: MDA-MB-231; assay: Antiproliferative activity against human MDA-MB-231 cells after 48 hrs by MTT assay; type: functional, cell-based; settings: MDA-MB-231, 48 h; method in brief: as §1
[10] = tested on: HCT-116; assay: Antiproliferative activity against p53-deficient human HCT116 cells after 48 hrs by MTT assay; type: functional, cell-based; settings: HCT-116, 48 h; method in brief: as §1
[11] = tested on: PANC-1; assay: Antitumor activity against human PANC1 cells xenografted in nude mouse assessed as inhibition of tumor weight at 10 mg/kg administered every 2 days for 21 days relative to vehicle-treated control; type: functional

| SMILES | pIC50 [1] | pIC50 [2] | pIC50 [3] | pIC50 [4] | Papp [5] | pIC50 [6] | solubility [7] | logD [8] | pIC50 [9] | pIC50 [10] | inhibition in vivo at 10 mg/kg [11] |
| --- | --- | --- | --- | --- | --- | --- | --- | --- | --- | --- | --- |
| Cc1c(C(=O)NCCS(C)(=O)=O)oc2ccc(N(Cc3ccc(Br)cc3)S(=O)(=O)c3ccc(Br)cc3)cc12 | < 4.40 | < 4.40 | < 4.40 | < 4.40 |  | < 4.40 |  |  | < 4.40 | < 4.40 |  |
| Cc1c(C(=O)N2CCNC(=O)C2)oc2ccc(N(Cc3ccc(Br)cc3)S(=O)(=O)c3ccc(Br)cc3)cc12 | 5.10 | < 4.40 | < 4.40 | < 4.40 |  | < 4.40 |  |  | < 4.40 | 4.66 |  |
| Cc1c(C(=O)N2CCOCC2)oc2ccc(N(Cc3ccc(Br)cc3)S(=O)(=O)c3ccc(Br)cc3)cc12 | 4.66 | 4.62 | 4.54 | 4.72 |  | 4.81 |  |  | 4.60 | 4.58 |  |
| Cc1c(C(=O)NCCN2CCOCC2)oc2ccc(N(Cc3ccc(Br)cc3)S(=O)(=O)c3ccc(Br)cc3)cc12 | 4.98 | 4.49 | 4.57 | 4.67 |  | 4.76 |  |  | 4.63 | 4.88 |  |
| Cc1c(C(=O)N2CCN(C)CC2)oc2ccc(N(Cc3ccc(Br)cc3)S(=O)(=O)c3ccc(Br)cc3)cc12 | 5.07 | < 4.40 | < 4.40 | 4.65 |  | < 4.40 |  |  | < 4.40 | 5.26 |  |
| Cc1c(C(=O)NCCc2ccccn2)oc2ccc(N(Cc3ccc(Br)cc3)S(=O)(=O)c3ccc(Br)cc3)cc12 | < 4.40 | < 4.40 | < 4.40 | < 4.40 |  | < 4.40 |  |  | < 4.40 | < 4.40 |  |
| CN(C)CCNC(=O)c1nc2cc(N(Cc3ccc(Br)cc3)S(=O)(=O)c3ccc(Br)cc3)ccc2o1 | 4.84 | 4.87 | 4.86 |  |  |  |  |  |  |  |  |
| Cc1c(C(=O)OCCCN(C)C)oc2ccc(N(Cc3ccc(Br)cc3)S(=O)(=O)c3ccc(Br)cc3)cc12 | 4.95 | 4.61 | 4.62 | < 4.40 |  | 4.40 |  |  | 4.54 | 5.15 |  |
| Cc1ccc(NC(=O)c2oc3ccc(N(Cc4ccc(Br)cc4)S(=O)(=O)c4ccc(Br)cc4)cc3c2C)nc1 | < 4.40 | < 4.40 | < 4.40 | < 4.40 |  | < 4.40 |  |  | < 4.40 | < 4.40 |  |
| Cc1c(C(=O)NCCc2ccc(S(N)(=O)=O)cc2)oc2ccc(N(Cc3ccc(Br)cc3)S(=O)(=O)c3ccc(Br)cc3)cc12 | 5.25 | < 4.40 | < 4.40 | < 4.40 |  | < 4.40 |  |  | < 4.40 | 4.72 |  |
| CCN(CC)CCNC(=O)c1nc2cc(N(Cc3ccc(Br)cc3)S(=O)(=O)c3ccc(Br)cc3)ccc2o1 | 4.84 | 4.90 | 4.79 |  |  |  |  |  |  |  |  |
| Cc1c(C(=O)N2CCNCC2)oc2ccc(N(Cc3ccc(Br)cc3)S(=O)(=O)c3ccc(Br)cc3)cc12 | 5.52 | 5.08 | 4.71 | 5.06 |  | 5.01 |  |  | 5.04 | 5.48 |  |
| Cc1c(C(=O)NCCNc2ccccc2)oc2ccc(N(Cc3ccc(Br)cc3)S(=O)(=O)c3ccc(Br)cc3)cc12 | < 4.40 | < 4.40 | < 4.40 | < 4.40 |  | < 4.40 |  |  | < 4.40 | < 4.40 |  |
| Cc1c(C(=O)NCCN(C)C)sc2ccc(N(Cc3ccc(Br)cc3)S(=O)(=O)c3ccc(Br)cc3)cc12 | 5.01 | 5.10 | 5.05 |  |  |  |  |  |  |  |  |
| Cc1c(C(=O)NCCN(C)C)[nH]c2ccc(N(Cc3ccc(Br)cc3)S(=O)(=O)c3ccc(Br)cc3)cc12 | 4.78 | 4.95 | 5.16 |  |  |  |  |  |  |  |  |
| CC(=O)NCCNC(=O)c1oc2ccc(N(Cc3ccc(Br)cc3)S(=O)(=O)c3ccc(Br)cc3)cc2c1C | 4.91 | 4.46 | < 4.40 | < 4.40 |  | 4.67 |  |  | < 4.40 | 4.69 |  |
| CCN(CC)CCNC(=O)c1[nH]c2ccc(N(Cc3ccc(Br)cc3)S(=O)(=O)c3ccc(Br)cc3)cc2c1C | 4.80 | 4.98 | 4.76 |  |  |  |  |  |  |  |  |
| Cc1c(C(=O)N2CCCC(C)C2)oc2ccc(N(Cc3ccc(Br)cc3)S(=O)(=O)c3ccc(Br)cc3)cc12 (stereo not drawn) | 4.64 | 4.58 | 4.78 | 4.47 |  | 4.48 |  |  | 4.71 | 4.55 |  |
| Cc1c(C(=O)NCC(O)CO)oc2ccc(N(Cc3ccc(Br)cc3)S(=O)(=O)c3ccc(Br)cc3)cc12 (stereo not drawn) | 4.56 | 4.53 | 4.56 | 4.52 |  | 4.44 |  |  | 4.78 | 4.94 |  |

The next molecules have a higher pIC50 [2] than those just listed; values first:

| pIC50 [1] | pIC50 [2] | pIC50 [3] | pIC50 [4] | Papp [5] | pIC50 [6] | solubility [7] | logD [8] | pIC50 [9] | pIC50 [10] | SMILES | inhibition in vivo at 10 mg/kg [11] |
| --- | --- | --- | --- | --- | --- | --- | --- | --- | --- | --- | --- |
| 5.00 | 5.28 | 5.15 |  |  |  |  |  |  |  | Cc1c(C(=O)NC2CCN(C)CC2)sc2ccc(N(Cc3ccc(Br)cc3)S(=O)(=O)c3ccc(Br)cc3)cc12 |  |
| 5.62 | 5.82 | 5.97 | 5.53 | 2.54 ×10⁻⁶ cm/s | 5.55 | 21 µg/mL (≈ 31 µM) | 2.53 | 5.43 | 5.78 | CCN(CC)CCNC(=O)c1oc2ccc(N(Cc3ccc(Br)cc3)S(=O)(=O)c3ccc(Br)cc3)cc2c1C |  |
| 4.84 | 5.44 | 5.12 |  |  |  |  |  |  |  | Cc1c(C(=O)NC2CCN(C)CC2)[nH]c2ccc(N(Cc3ccc(Br)cc3)S(=O)(=O)c3ccc(Br)cc3)cc12 |  |
| 5.65 | 5.16 | 5.43 | 5.29 |  | 5.47 |  |  | 5.03 | 5.55 | Cc1c(C(=O)NCCN2CCCCC2)oc2ccc(N(Cc3ccc(Br)cc3)S(=O)(=O)c3ccc(Br)cc3)cc12 |  |
|  | 6.39 | 6.25 |  |  |  |  |  | 6.31 |  | COc1cccc2c1C(=O)c1c(O)c3c(c(O)c1C2=O)C[C@@](O)(C(=O)CO)C[C@@H]3O[C@H]1C[C@H](N)[C@H](O)[C@H](C)O1 [DOXORUBICIN] | 71.9% |
| 5.57 | 5.56 | 5.63 | 5.28 |  | 5.26 |  |  | 5.09 | 5.64 | Cc1c(C(=O)NCCN2CCCC2)oc2ccc(N(Cc3ccc(Br)cc3)S(=O)(=O)c3ccc(Br)cc3)cc12 |  |
| 5.42 | 5.30 | 5.59 | 5.30 |  | 5.25 |  |  | 5.12 | 5.59 | Cc1c(C(=O)NCCN2CCN(C)CC2)oc2ccc(N(Cc3ccc(Br)cc3)S(=O)(=O)c3ccc(Br)cc3)cc12 |  |
| 5.44 | 5.23 | 5.32 | 5.27 |  | 5.44 |  |  | 5.08 | 5.92 | Cc1c(C(=O)NCCN(C)C)oc2ccc(N(Cc3ccc(Br)cc3)S(=O)(=O)c3ccc(Br)cc3)cc12 |  |
| 5.51 | 5.64 | 5.69 | 5.37 |  | 5.43 |  |  | 5.18 | 5.43 | Cc1c(C(=O)NCCCN(C)C)oc2ccc(N(Cc3ccc(Br)cc3)S(=O)(=O)c3ccc(Br)cc3)cc12 |  |
| 5.14 | 5.23 | 4.99 |  |  |  |  |  |  |  | CN1CCC(NC(=O)c2nc3cc(N(Cc4ccc(Br)cc4)S(=O)(=O)c4ccc(Br)cc4)ccc3o2)CC1 |  |
| 4.98 | 5.20 | 4.55 | 5.26 |  | 4.96 |  |  | 5.03 | 5.51 | Cc1c(C(=O)NCCN(C(C)C)C(C)C)oc2ccc(N(Cc3ccc(Br)cc3)S(=O)(=O)c3ccc(Br)cc3)cc12 |  |
| 5.61 | 5.60 | 5.29 | 5.51 |  | 5.36 |  |  | 5.10 | 5.63 | CNCCNC(=O)c1oc2ccc(N(Cc3ccc(Br)cc3)S(=O)(=O)c3ccc(Br)cc3)cc2c1C |  |
| 4.96 | 5.12 | 5.10 |  |  |  |  |  |  |  | CCN(CC)CCNC(=O)c1sc2ccc(N(Cc3ccc(Br)cc3)S(=O)(=O)c3ccc(Br)cc3)cc2c1C |  |

Reference: ChEMBL document CHEMBL4130343, “Design, synthesis, and evaluation of benzofuran derivatives as novel anti-pancreatic carcinoma agents via interfering the hypoxia environment by targeting HIF-1α pathway” (Eur J Med Chem, 2017)
